Measured values reported in ChEMBL document CHEMBL1144361, “Identification of chemokine receptor CCR4 antagonist” (Bioorg Med Chem Lett, 2005).

Target: T1, C-C chemokine receptor type 4 (Homo sapiens, UniProt P51679)
T1 sequence (P51679 whole entry): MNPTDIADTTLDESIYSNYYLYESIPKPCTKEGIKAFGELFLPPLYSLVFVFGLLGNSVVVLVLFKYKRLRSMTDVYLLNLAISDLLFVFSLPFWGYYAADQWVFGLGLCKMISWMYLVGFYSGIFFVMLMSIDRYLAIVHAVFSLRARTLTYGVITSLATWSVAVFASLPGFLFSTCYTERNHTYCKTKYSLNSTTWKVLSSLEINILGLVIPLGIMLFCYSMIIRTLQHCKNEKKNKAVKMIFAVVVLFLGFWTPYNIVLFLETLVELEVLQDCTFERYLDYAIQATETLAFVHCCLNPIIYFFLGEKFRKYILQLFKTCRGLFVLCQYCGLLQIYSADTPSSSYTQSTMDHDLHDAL
Test: Inhibitory concentration against human C-C chemokine receptor type 4; range = 3.6-6.1 uM
Outline: (§1)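 Whole-cell SPA binding: HEK293 stably expressing human CCR4, 4×10^4 cells/well on poly-L-lysine plates, cultured overnight at 37 °C. Compounds in DMSO (1%). Nonspecific defined with 100 nM unlabeled MDC. 15 min mixing, then 24 h at rt before counting.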

SMILES | IC50
CCN(CC)CCCC(C)Nc1nc(/C=C/c2ccccc2)nc2ccccc12 (stereo not given) | 6.1 µM

Target: C-C chemokine receptor type 2 (Homo sapiens, UniProt P41597)
Test: Inhibitory concentration against C-C chemokine receptor type 2

Chain of C-C chemokine receptor type 2 (P41597 whole entry): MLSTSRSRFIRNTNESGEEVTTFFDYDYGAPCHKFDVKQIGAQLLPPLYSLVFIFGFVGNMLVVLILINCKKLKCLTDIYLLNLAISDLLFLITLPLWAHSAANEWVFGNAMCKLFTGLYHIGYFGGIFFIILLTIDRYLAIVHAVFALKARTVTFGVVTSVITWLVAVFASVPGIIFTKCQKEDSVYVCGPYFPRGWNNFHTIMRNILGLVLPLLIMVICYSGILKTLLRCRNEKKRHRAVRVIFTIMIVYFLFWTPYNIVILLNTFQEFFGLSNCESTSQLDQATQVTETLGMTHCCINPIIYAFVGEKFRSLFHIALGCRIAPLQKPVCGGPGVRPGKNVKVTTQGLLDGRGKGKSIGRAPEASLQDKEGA

SMILES | IC50
CCN(CC)CCCC(C)Nc1nccc(NCc2ccc(Cl)cc2Cl)n1 (stereo not given) | > 10 µM

Target: not listed separately
Test: Inhibitory concentration against C-C chemokine receptor type 3
Design: species or system Homo sapiens

SMILES | IC50
CCN(CC)CCCC(C)Nc1nccc(NCc2ccc(Cl)cc2Cl)n1 (stereo not given) | 2 µM

Target: T1, C-C chemokine receptor type 4
Test: Inhibitory concentration against human C-C chemokine receptor type 4
Outline: as §1

SMILES | IC50
CCN(CC)CCCC(C)Nc1nc(-c2ccccc2)nc2ccccc12 (stereo not given) | > 25 µM
CCN(CC)CCCNc1nccc(OCc2ccc(Cl)cc2Cl)n1 | 8 µM
CCN(CC)CCCC(C)Nc1nccc(OCc2ccc(Cl)cc2Cl)n1 (stereo in doubt; 11a) | 1.5 µM
CC(C)CCCC(C)Nc1nccc(OCc2ccc(Cl)cc2Cl)n1 (stereo not given) | > 10 µM
CCN(CC)CCCC(C)Nc1ccnc(COc2cccc(Cl)c2)n1 (stereo not given) | 25 µM
CCN(CC)CCCC(C)Nc1ccnc(COc2ccccc2Cl)c1 (stereo not given) | 17 µM
CCN(CC)CCCC(C)Nc1nc(Cc2ccccc2)nc2ccccc12 (stereo not given) | 10 µM
CCN(CC)CCCC(C)Nc1nc(C(=O)Nc2ccccc2)nc2ccccc12 (stereo not given) | > 10 µM
CCN(CC)CCCCNc1nccc(OCc2ccc(Cl)cc2Cl)n1 | 3 µM
CCN(CC)CCCC(C)Nc1ccnc(COc2ccc(F)cc2)c1 (stereo not given) | 18 µM
CN(C)CCCCCNc1nccc(OCc2ccc(Cl)cc2Cl)n1 | 2 µM
CCN(CC)CCCC(C)Nc1nc(-c2ccc3ccccc3c2)nc2ccccc12 (stereo not given) | 2.5 µM
CCN(CC)CCCC(C)Nc1ccnc(COc2ccc(OC)cc2OC)n1 (stereo not given) | > 30 µM
CCN(CC)CCCC(C)Nc1nccc(OCc2ccc(Cl)cc2Cl)n1 (stereo in doubt; 10a) | 1.5 µM
CCN(CC)CCCC(C)Nc1ccnc(COc2cc(Cl)cc(Cl)c2)n1 (stereo not given) | 25 µM
CCN(CC)CCNc1nccc(OCc2ccc(Cl)cc2Cl)n1 | 9 µM
CCN(CC)CCCC(C)Nc1ccnc(COc2ccc(Cl)c(Cl)c2)c1 (stereo not given) | 4 µM
CCN(CC)CCCC(C)Nc1nccc(NCc2ccc(Cl)cc2Cl)n1 (stereo not given) | 0.27 µM
CCN(CC)CCCC(C)Nc1ccnc(COc2ccc(Cl)cc2Cl)c1 (stereo not given) | 1.2 µM
CCN(CC)CCCC(C)Nc1nc(COc2ccccc2)nc2ccccc12 (stereo not given) | 2 µM
CCN(CC)CCCC(C)Nc1ccnc(COc2cccc(OC)c2)n1 (stereo not given) | > 30 µM
CCN(CC)CCCC(C)Nc1ccnc(COc2ccc(Cl)cc2)c1 (stereo not given) | 20 µM
CCN(CC)CCCC(C)Nc1nc(CCCc2ccccc2)nc2ccccc12 (stereo not given) | > 10 µM
CCN(CC)CCCC(C)Nc1ccnc(OCc2ccc(Cl)cc2Cl)n1 (stereo not given) | 2.8 µM
CCN(CC)CCCC(C)Nc1nc(CCc2ccccc2)nc2ccccc12 (stereo not given) | 2.4 µM
CCN(CC)CCCC(C)Nc1ccnc(COc2ccccc2)c1 (stereo not given) | > 30 µM

Target: C-X-C chemokine receptor type 3 (Homo sapiens) (UniProt P49682)
Test: Inhibitory concentration against CXC chemokine receptor 3

SMILES | IC50
CCN(CC)CCCC(C)Nc1nccc(NCc2ccc(Cl)cc2Cl)n1 (stereo not given) | > 30 µM
